For assay [1], the system named is Streptococcus intermedius. Nature of the assay: Antimicrobial activity against Streptococcus intermedius NCTC 11324 planktonic cells assessed as bacterial count at 0.25 ug/ml (Rvb =756.9 +/- 62.98 10^8 CFU/ml). It counts as functional. Summed up:
(§1)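 Planktonic wild-type cells were inoculated at ≈4 × 10^5 CFU/ml in TSB in ultra-low-binding plates. Media were without or with ampicillin (0.02 to 0.14 μg/ml), ciprofloxacin (0.10 to 0.35 μg/ml) or tetracycline (0.03 to 0.20 μg/ml). After 12 h at 37°C in 5% CO2 aerobic air, CFU were counted, run in parallel with the BacTiter-Glo ATP assay. Experiments were done three times in two parallels.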

Assay [2] has as its system Streptococcus intermedius. Briefly: Antimicrobial activity against Streptococcus intermedius NCTC 11324 biofilm assessed as biofilm bacterial count at 0.10 ug/ml (Rvb =402.9 +/- 26.88 10^5 CFU/ml). In kind it is functional.
The test system of assay [3] is Streptococcus intermedius. Briefly: Antimicrobial activity against Streptococcus intermedius SI006 planktonic cells harboring luxS mutant gene assessed as bacterial count at 0.35 ug/ml in presence of 0.8 nM autoinducer 4,5-dihydroxy-2,3-pentanedione (Rvb =768.6 +/- 46.24 10^8 CFU/ml). It counts as functional.
Assay [4] relates to Streptococcus intermedius. Nature of the assay: Antimicrobial activity against Streptococcus intermedius NCTC 11324 planktonic cells assessed as bacterial count at 0.20 ug/ml (Rvb =756.9 +/- 62.98 10^8 CFU/ml). In kind it is functional. Put shortly: as §1
The subject of assay [5] is Streptococcus intermedius. Briefly: Antimicrobial activity against Streptococcus intermedius SI006 planktonic cells harboring luxS mutant gene assessed as bacterial count at 0.25 ug/ml in presence of 0.8 nM autoinducer 4,5-dihydroxy-2,3-pentanedione (Rvb =768.6 +/- 46.24 10^8 CFU/ml). It counts as functional.
Assay [6] has as its system Streptococcus intermedius. Briefly: Antimicrobial activity against Streptococcus intermedius SI006 biofilm harboring luxS mutant gene assessed as biofilm bacterial count at 0.20 ug/ml (Rvb =310.8 +/- 17.10 10^5 CFU/ml). It counts as functional.
For assay [7], the system named is Streptococcus intermedius. Briefly: Antimicrobial activity against Streptococcus intermedius NCTC 11324 assessed as biofilm formation at 0.10 to 0.25 ug/ml. It counts as functional, organism-based. Put shortly:
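Wild-type NCTC 11324 was grown overnight in TSB and inoculated into TSB with ampicillin (0.02 to 0.10 μg/ml), ciprofloxacin (0.10 to 0.28 μg/ml) or tetracycline (0.05 to 0.30 μg/ml), added at time zero. Wells held plastic coverslips and were incubated 12 h at 37°C in 5% CO2 aerobic air. Biofilm was measured as described previously. Experiments were done three times in three parallels.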

Assay [8] deals with Streptococcus intermedius. Nature of the assay: Antimicrobial activity against Streptococcus intermedius SI006 biofilm harboring luxS mutant gene assessed as biofilm bacterial count at 0.10 ug/ml in presence of 0.8 nM autoinducer 4,5-dihydroxy-2,3-pentanedione (Rvb =413.7 +/- 24.47 10^5 CFU/ml). In kind it is functional.
Assay [9] relates to Streptococcus intermedius. Briefly: Antimicrobial activity against Streptococcus intermedius NCTC 11324 planktonic cells assessed as bacterial count at 0.35 ug/ml (Rvb =756.9 +/- 62.98 10^8 CFU/ml). In kind it is functional.
The subject of assay [10] is Streptococcus intermedius. Briefly: Antimicrobial activity against Streptococcus intermedius NCTC 11324 biofilm assessed as biofilm bacterial count at 0.15 ug/ml (Rvb =402.9 +/- 26.88 10^5 CFU/ml). It counts as functional.
The subject of assay [11] is Streptococcus intermedius. Nature of the assay: Antimicrobial activity against Streptococcus intermedius SI006 biofilm harboring luxS mutant gene assessed as biofilm bacterial count at 0.20 ug/ml in presence of 0.8 nM autoinducer 4,5-dihydroxy-2,3-pentanedione (Rvb =413.7 +/- 24.47 10^5 CFU/ml). In kind it is functional.
For assay [12], the system named is Streptococcus intermedius. Briefly: Antimicrobial activity against Streptococcus intermedius NCTC 11324 biofilm assessed as biofilm bacterial count at 0.20 ug/ml (Rvb =402.9 +/- 26.88 10^5 CFU/ml). In kind it is functional.
The test system of assay [13] is Streptococcus intermedius. Nature of the assay: Antimicrobial activity against Streptococcus intermedius NCTC 11324 assessed as growth inhibition at 0.5 ug/ml. In kind it is functional. Put shortly:
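Broth microdilution MIC in ultra-low-binding 96-well plates, inoculum ≈4 × 10^5. Growth was read at 595 nm, and the MIC was taken as the lowest antibiotic concentration inhibiting growth.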

The test system of assay [14] is Streptococcus intermedius. Briefly: Antimicrobial activity against Streptococcus intermedius SI006 planktonic cells harboring luxS mutant gene assessed as bacterial count at 0.25 ug/ml (Rvb =708.1 +/- 47.64 10^8 CFU/ml). In kind it is functional.
Assay [15] has as its system Streptococcus intermedius. Briefly: Antimicrobial activity against Streptococcus intermedius NCTC 11324 planktonic cells assessed as bacterial count at 0.30 ug/ml (Rvb =756.9 +/- 62.98 10^8 CFU/ml). In kind it is functional. Put shortly:
as §1

In assay [16] the test system is Streptococcus intermedius. Nature of the assay: Antimicrobial activity against Streptococcus intermedius SI006 planktonic cells harboring luxS mutant gene assessed as bacterial count at 0.35 ug/ml (Rvb =708.1 +/- 47.64 10^8 CFU/ml). It counts as functional.
Assay [17] relates to Streptococcus intermedius. Nature of the assay: Antimicrobial activity against Streptococcus intermedius SI006 planktonic cells harboring luxS mutant gene assessed as bacterial count at 0.30 ug/ml (Rvb =708.1 +/- 47.64 10^8 CFU/ml). In kind it is functional.
Assay [18] concerns Streptococcus intermedius. Briefly: Antimicrobial activity against Streptococcus intermedius SI006 planktonic cells harboring luxS mutant gene assessed as bacterial count at 0.30 ug/ml in presence of 0.8 nM autoinducer 4,5-dihydroxy-2,3-pentanedione (Rvb =768.6 +/- 46.24 10^8 CFU/ml). It counts as functional.
Assay [19] relates to Streptococcus intermedius. Briefly: Antimicrobial activity against Streptococcus intermedius SI006 biofilm harboring luxS mutant gene assessed as biofilm bacterial count at 0.10 ug/ml (Rvb =310.8 +/- 17.10 10^5 CFU/ml). In kind it is functional.
For assay [20], the system named is Streptococcus intermedius. Briefly: Antimicrobial activity against Streptococcus intermedius SI006 planktonic cells harboring luxS mutant gene assessed as bacterial count at 0.20 ug/ml in presence of 0.8 nM autoinducer 4,5-dihydroxy-2,3-pentanedione (Rvb =768.6 +/- 46.24 10^8 CFU/ml). In kind it is functional.
Assay [21] concerns Streptococcus intermedius. Briefly: Antimicrobial activity against Streptococcus intermedius SI006 biofilm harboring luxS mutant gene assessed as biofilm bacterial count at 0.15 ug/ml (Rvb =310.8 +/- 17.10 10^5 CFU/ml). In kind it is functional.

Activity calls are given as the source filed them. No cut-off for these calls is given here.

Turning to `O=C(O)c1cn(C2CC2)c2cc(N3CCNCC3)c(F)cc2c1=O` [CIPROFLOXACIN], the CFU came to 5.14 ×10⁸ /ml in assay [1]; 768.1 ×10⁵ /ml in assay [2]; 2.3 ×10⁸ /ml in [3]; 5.87 ×10⁸ /ml in assay [4]; 4.72 ×10⁸ /ml in assay [5]; 131 ×10⁵ /ml in [6]. The CFU is on record as 814.7 ×10⁵ /ml in assay [8]; 2.6 ×10⁸ /ml in assay [9]; 663.8 ×10⁵ /ml in assay [10]; 519.5 ×10⁵ /ml in [11]; 577.2 ×10⁵ /ml in [12]; 1.16 ×10⁸ /ml in assay [14]. The CFU in assay [15] was 3.12 ×10⁸ /ml; in assay [16] it was 0.4 ×10⁸ /ml; in [17], 0.74 ×10⁸ /ml; in assay [18], 3.1 ×10⁸ /ml; in assay [19], 324.1 ×10⁵ /ml; in [20], 5.3 ×10⁸ /ml. In assay [21], the CFU was 333 ×10⁵ /ml. In addition, the outcome in assay [7] was inactive. Also, the Activity in assay [13] worked out at 0.5 µg/mL.

Source of the values: ChEMBL document CHEMBL1649212, “AI-2/LuxS is involved in increased biofilm formation by Streptococcus intermedius in the presence of antibiotics” (2009).
